{"data": "Measurements of several laboratories", "target": "Serine/threonine-protein kinase pim-2 (PIM2, Homo sapiens, UniProt Q9P1W9)", "note": "Lines come from different studies, so protocols differ."}
{"SMILES": "C[C@H](c1cccc(C#N)c1)n1cc(Cl)cc(C(N)=O)c1=N", "observed": "cell-free assay", "method": "competition with immobilised ligand", "concentration": "1 µM", "remaining binding": "100%"}
{"SMILES": "Nc1ncc2c(n1)-c1c([nH]c3ccc(C#CC4CC4)cc13)CCCC2", "observed": "binding", "method": "competition with immobilised ligand", "concentration": "1 µM", "remaining binding": "95%"}
{"SMILES": "CC(C)(C)c1ccc(-c2nc(CBr)nn2-c2cccc(O)c2)cc1", "observed": "cell-free assay", "method": "competition with immobilised ligand", "concentration": "10 µM", "remaining binding": "81%"}
{"SMILES": "CN(C)c1ncc(F)c(-c2cnn3ncccc23)n1", "observed": "binding", "concentration": "1 µM", "remaining binding": "95%"}
{"SMILES": "O=C(Nc1c[nH]nc1C(=O)NC1CCNCC1)c1cc(F)cc(F)c1", "observed": "binding", "method": "competition with immobilised ligand", "concentration": "1 µM", "remaining binding": "96%"}
{"SMILES": "c1ccc(N2CCN(Cc3nc4ccccc4[nH]3)CC2)nc1", "observed": "binding", "method": "competition with immobilised ligand", "concentration": "1 µM", "remaining binding": "85%"}
{"SMILES": "COc1cnc(Nc2cccc(S(N)(=O)=O)c2)nc1N1CCN(c2ccccc2)C(=O)C1", "observed": "binding", "method": "competition with immobilised ligand", "concentration": "1 µM", "remaining binding": "100%"}
{"SMILES": "O=C(c1ccc(Nc2ncc(Cl)c(-c3ccc(Cl)s3)n2)cc1)N1CCC(N2CCCC2)CC1", "observed": "binding", "method": "competition with immobilised ligand", "concentration": "1 µM", "remaining binding": "100%"}
{"SMILES": "C[C@@H]1CCN(c2nccc(-c3cnn4ncccc34)n2)C1", "observed": "binding", "concentration": "1 µM", "remaining binding": "78%"}
{"SMILES": "C[C@@H]1CN(c2ccc3ncc(-c4ccc5[nH]nc(C6CC6)c5c4)n3n2)C[C@H](C)O1", "observed": "binding", "method": "competition with immobilised ligand", "concentration": "0.5 µM", "remaining binding": "3.5%"}
{"SMILES": "CN(C(=O)c1ccccc1)c1cc(N(C)c2ccc3c(c2)CCc2ccc(C(=O)NCCN4CCOCC4)cc2C3=O)ccc1F", "observed": "cell-free assay", "method": "competition with immobilised ligand", "concentration": "1 µM", "remaining binding": "72%"}
{"SMILES": "c1cncc(-c2cccc(Nc3nccc(NC4CCCCC4)n3)c2)c1", "observed": "binding", "method": "competition with immobilised ligand", "concentration": "10 µM", "remaining binding": "45%"}
{"SMILES": "CCCOc1ccc([C@@H]2[C@@H](C(=O)O)[C@H](c3ccc4c(c3)OCO4)CN2CC(=O)Nc2c(CC)cccc2CC)cc1", "observed": "cell-free assay", "method": "competition with immobilised ligand", "concentration": "1 µM", "remaining binding": "99%"}
{"SMILES": "FC(F)(F)Oc1cccc(-c2cnc3ccc(-c4ccncc4)nn23)c1", "observed": "cell-free assay", "method": "competition with immobilised ligand", "concentration": "5 µM", "remaining binding": "45%"}
{"SMILES": "O=C(Nc1cccnn1)N1CCC(=Cc2cccc(Oc3ccc(C(F)(F)F)cn3)c2)CC1", "observed": "cell-free assay", "method": "competition with immobilised ligand", "concentration": "1 µM", "remaining binding": "97%"}
{"SMILES": "O=C(NCCCN1CCOCC1)c1ccc(Nc2nccc(-c3cc4ccccc4s3)n2)cc1", "observed": "binding", "method": "competition with immobilised ligand", "concentration": "1 µM", "remaining binding": "100%"}
{"SMILES": "N[C@H]1CCN(c2nccc(-c3cnn4ncccc34)n2)C1", "observed": "binding", "concentration": "1 µM", "remaining binding": "98%"}
{"SMILES": "CN([C@@H]1CCc2c(CC(=O)O)c3ccccc3n2C1)S(=O)(=O)c1ccc(F)cc1", "observed": "cell-free assay", "method": "competition with immobilised ligand", "concentration": "1 µM", "remaining binding": "100%"}
{"SMILES": "COc1ccnn2ncc(-c3ccnc(N(C)C)n3)c12", "observed": "binding", "concentration": "1 µM", "remaining binding": "100%"}
{"SMILES": "CN(C)c1ncnc(-c2ccc3nc(Nc4cc(CN5CCN(C(=O)CC(F)(F)F)CC5)ccn4)[nH]c3c2)c1Cl", "observed": "cell-free assay", "method": "competition with immobilised ligand", "concentration": "1 µM", "remaining binding": "100%"}
{"SMILES": "Cc1cnn2ncc(-c3ccnc(N(C)C)n3)c2c1", "observed": "binding", "concentration": "1 µM", "remaining binding": "84%"}
{"SMILES": "O=C(NCCCN1CCOCC1)c1ccc(Nc2ncc(Cl)c(-c3ccc(Cl)s3)n2)cc1", "observed": "binding", "method": "competition with immobilised ligand", "concentration": "1 µM", "remaining binding": "100%"}
{"SMILES": "COc1ncc2cc3ccccc3nc2c1C#N", "observed": "cell-free assay", "method": "competition with immobilised ligand", "concentration": "5 µM", "remaining binding": "88%"}
{"SMILES": "c1cnn2ncc(-c3ccnc(N4CCC45COC5)n3)c2c1", "observed": "binding", "concentration": "1 µM", "remaining binding": "64%"}
